bCat KO growth: beta-catenin-lacking colon tumor cell growth suppression; HCT116 beta-catenin knockout viability, CellTiter-Glo, 60 h; hits give low values; viability, % at 10 µM; actives 1.5% (n = 140,000);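 active means viability at or under a set limit, the compound median less 4 SD, cut at about 6% in these data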
PMI act hi M6P: increases human PMI activity with near-saturating mannose 6-phosphate; activation factor at 20 µM; actives 0.34% (n = 190,000); coupled PMI enzyme assay, resazurin fluorescence, 20 min; hits give high values; 1 = untreated enzyme, 0 = substrate-free blank;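 active means activation factor of 2 or more at 20 µM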
Target sequence (P34949 whole entry, looked up): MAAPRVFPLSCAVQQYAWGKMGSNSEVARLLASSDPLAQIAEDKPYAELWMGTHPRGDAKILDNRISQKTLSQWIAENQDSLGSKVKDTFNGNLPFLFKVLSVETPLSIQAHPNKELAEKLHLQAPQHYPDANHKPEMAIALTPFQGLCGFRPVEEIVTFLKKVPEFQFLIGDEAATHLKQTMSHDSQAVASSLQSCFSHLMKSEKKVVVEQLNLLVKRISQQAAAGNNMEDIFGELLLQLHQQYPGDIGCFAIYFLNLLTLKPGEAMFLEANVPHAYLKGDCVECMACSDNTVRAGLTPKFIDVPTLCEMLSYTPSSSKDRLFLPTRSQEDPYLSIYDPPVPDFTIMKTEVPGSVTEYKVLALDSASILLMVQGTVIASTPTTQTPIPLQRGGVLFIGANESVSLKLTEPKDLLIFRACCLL
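Test system: Human PMI in coupled enzyme assay | Input: 15 ng/mL PMI | Medium: HEPES-buffered pH 7.4 with magnesium and detergent | Compound: One concentration, 20 µM, in 1% DMSO | Incubation: Enzyme reaction with compound 20 min at room temperature | Detection: Diaphorase-driven resazurin-to-resorufin fluorescence, excitation 544, emission 590 nm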
PMI activator: activators of human phosphomannose isomerase. P34949. purified human PMI, coupled resazurin fluorescence, 20 min; hits give high values; 1 = vehicle control, 0 substrate-free wells. activation factor at 20 µM. actives 0.005% (n = 190,000). AID 1214;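 active means activation factor of 2 or more at 20 µM, relative to plate controls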
Lmaj promast: reduces viability of Leishmania major promastigotes. AID 1063. inhibition, % at 10 µM. resazurin fluorescence viability. actives 9% (n = 200,000); in the data active means inhibition above about 50%;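 further: promastigotes grown with compound for 44 hours at 28 °C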
PTEN del growth: PTEN-deleted cell growth suppression. actives 1.2% (n = 140,000). viability, % at 10 µM. HCT116 PTEN-null viability, CellTiter-Glo, 60 h; hits give low values;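 active means viability at or below a set limit, 4 SD under the median of all tested compounds, cut at about 3.7% in these data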;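 further: PTEN knockout HCT116 line with beta catenin targeted HCT116 as companion control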
A number is an active result; n = inactive; x = no result shown. An excerpt weighted towards active compounds, which were near 9.6% of everything screened.

SMILES	bCat KO growth	PMI act hi M6P	PMI activator	Lmaj promast	PTEN del growth
O=S(=O)(NCc1cc(-c2ccccc2)no1)c1ccccc1	x	n	n	n	x
O=C(c1ccccc1Sc1ccc([N+](=O)[O-])cc1Cl)N1CCOCC1	x	2.1	n	n	x
c1cncc(-c2nc3ccccn3c2Nc2ccc3c(c2)OCCO3)c1	n	n	n	n	n
CCOC(=O)N1CCN(C(=O)c2ccc3nc(N4CCCCC4)sc3c2)CC1	n	n	n	n	n
CCCCN(C)Cc1c(O)ccc2c(-c3ccccc3)cc(=O)oc12	n	n	n	65	n
Cc1ccc(C(=O)N2CCN(S(=O)(=O)c3ccccc3[N+](=O)[O-])CC2)o1	x	n	n	n	x
COc1ccc(NC(=O)Nc2ccccc2OC)cc1	n	n	n	n	n
Cc1[nH]nc2c1C(c1ccsc1C)C(C#N)=C(N)O2 (stereo not drawn)	n	n	n	77	1.2
O/N=C/c1ccn(-c2ccc(Br)cc2)c1	x	n	n	92	x
CO/N=C\CC(=O)Nc1ccc(Oc2ccccc2)cc1	x	n	n	n	x
CCn1nc(C(=O)OC(C(=O)c2c[nH]c3ccccc23)c2ccccc2)c2ccccc2c1=O (stereo not drawn)	n	n	n	100.4	n
COCCCN(C(=S)NC(=O)C12CC3CC(CC(C3)C1)C2)c1c(N)n(Cc2ccccc2)c(=O)[nH]c1=O	x	n	n	n	x
C=CCOc1ccc(/C=N/NC(=O)CN(c2cc(Cl)ccc2OC)S(=O)(=O)c2ccc(C)c([N+](=O)[O-])c2)cc1	n	n	n	97.4	n
CCN(CC)C(=O)Cn1c(=O)n(-c2ccc(CC(=O)NCc3ccccc3)cc2)c(=O)c2sccc21	x	n	n	n	x
CN1CCc2nc(NC(=O)c3cccc(OC(F)F)c3)sc2C1	n	n	n	n	n
COc1cc(C2NCC(c3ccc(Cl)cc3Cl)c3c2[nH]c2ccccc32)cc(OC)c1OC (stereo not drawn)	n	n	n	99	n
OCCNCc1cc(Br)ccc1OCc1ccc(F)cc1	x	n	n	n	x
O=C(C1=C[C@H](c2ccc(Br)cc2)C[C@H](OCCCCO)O1)N1CCN(Cc2ccccc2)CC1	x	n	n	n	x
CC(C)NC(=S)N1CCN(S(=O)(=O)c2cccc(C(F)(F)F)c2)CC1	n	n	n	95.2	n
C#CCNC(=O)C1=C[C@H](C2CCCCC2)C[C@H](OCc2ccc(CO)cc2)O1	x	n	n	n	x
Cc1nn(CCC(N)=S)c2nc(-c3cccs3)cc(C(F)(F)F)c12	n	n	n	n	n
CCSc1cc(C2C(C(=O)OC)=C(C)NC3=C2C(=O)CCC3)c(C)o1 (stereo not drawn)	n	2.1	n	n	n
O=C(OCn1ncc(Cl)c(Cl)c1=O)c1cccc(C(F)(F)F)c1	n	n	n	59	n
CCOC(=O)c1c(-c2ccc(C)cc2)csc1NC(=O)C1CC=CCC1C(=O)O (stereo not drawn)	n	n	n	n	n
COc1ccc(C(=O)Nc2nc3c(s2)CCCC3)cc1S(=O)(=O)N1CCCc2ccccc21	n	n	n	97	n
SMILES	bCat KO growth	PMI act hi M6P	PMI activator	Lmaj promast	PTEN del growth
Clc1cccc(Cl)c1/C=C/c1nc2ccccc2[nH]1	n	n	n	98.2	n
O=C(c1ccccc1F)N1CCN(c2ccc([N+](=O)[O-])c3cccnc23)CC1	x	n	n	63	x
O=C(c1cc2c(s1)CCCC2)N1CCN(S(=O)(=O)c2ccccc2C(F)(F)F)CC1	n	n	n	77	n
Nc1ncnc(Sc2ncccn2)c1[N+](=O)[O-]	x	n	n	59	x
COc1ccc(-c2csc(-c3cccnc3)n2)cc1C	x	n	n	79.8	x
CCC1C(=O)N=C(SCC(=O)Nc2nc3ccccc3s2)NC1=O (stereo not drawn)	x	n	n	n	x
NC(=O)C1c2ccccc2CSc2ccccc21 (stereo not drawn)	n	n	n	n	n
O=C1CC(/C=C/c2ccccc2)(C(=O)NC2CCCC2)N1c1ccc(S(=O)(=O)N2CCCC2)cc1 (stereo not drawn)	n	n	n	n	n
O=C1NC(=O)C(c2cn(-c3ccccc3)nc2-c2ccc(F)cc2)N1 (stereo not drawn)	n	n	n	n	n
C=CCn1c(Br)nc2c1c(=O)[nH]c(=O)n2C	n	n	n	n	n
CC1=NN(c2ccc(C)c(C)c2)C(=O)/C1=C\C=C\c1ccc([N+](=O)[O-])o1	x	n	n	98	x
Cc1ccccc1OCC(=O)N1N=C(c2cccnc2)CC1(O)C(F)(F)F (stereo not drawn)	n	n	n	51	n
CC(NC(=O)COC(=O)c1cc(NS(=O)(=O)c2ccc(Cl)c([N+](=O)[O-])c2)ccc1O)C1CC2CCC1C2 (stereo not drawn)	n	n	n	n	n
COc1ccc(CCNC(=O)C(=O)Nc2ccc3c(c2)OCO3)cc1OC	x	n	n	n	x
O=C(O)c1cccc(NCc2cccnc2)c1	n	n	n	n	n
CCOc1cc(/C=N\Nc2nc(Nc3ccccc3)nc(N3CCOCC3)n2)ccc1OC(=O)c1ccco1	n	n	n	87.8	n
COc1ccc(/C=N/n2c(N)c(S(=O)(=O)c3cccs3)c3nc4ccccc4nc32)cc1OC	n	n	n	62	n
CC1CCN(CC(O)COc2cccc(F)c2)CC1 (stereo not drawn)	n	n	n	66	n
O=C(NC1CCCc2ccccc21)C1CCN(S(=O)(=O)N2CCCCCC2)CC1 (stereo not drawn)	n	n	n	n	n
O=c1oc2ccccc2cc1-c1nc2ccccc2o1	n	n	n	n	n
Cc1onc(-c2ccccc2Cl)c1C(=O)NCc1cccnc1	n	n	n	n	n
O=c1[nH]ncc(N2CCN(C(c3ccccc3)c3ccccc3)CC2)c1Cl	n	n	n	92.9	n
O=C(CCN1CCN(c2ccccc2F)CC1)Nc1ccccc1F	n	n	n	n	n
Cc1cccc(C(=O)NCC(=O)N2CC(=O)Nc3ccccc32)c1	x	n	n	n	x
CCOc1ccc(-c2nnn(CC(=O)N3CCCC(C)C3)n2)cc1 (stereo not drawn)	x	n	n	n	x
SMILES	bCat KO growth	PMI act hi M6P	PMI activator	Lmaj promast	PTEN del growth
CCCCOc1ccc(C(=O)N2CCC(C)CC2)cc1	n	n	n	n	n
O=C(c1cc2c(s1)CCCC2)N1CCN(c2ccccc2)CC1	x	n	n	n	x
COC(=O)N/N=C(\C)c1ccc(-n2ccnc2)cc1	x	n	n	n	x
Cc1ccc(O)c(C(=O)c2cc(C(=O)NCCc3ccccc3)c(=O)n(CCc3ccccc3)c2)c1	n	n	n	99.3	n
COc1ccc(C(c2c(O)ccc3ccccc23)N2CCOCC2)c(OC)c1 (stereo not drawn)	n	n	n	60	n
Cc1[nH]nc2c1C(c1ccc(-c3ccc(Cl)cc3)o1)C(C#N)=C(N)O2 (stereo not drawn)	1.3	n	n	99.7	0.7
Cc1ccc(S(=O)(=O)CCC(=O)c2ccc(O)cc2O)cc1	n	n	n	100	n
Cc1ccc(Nc2nc(CSc3nnc(-c4cccnc4)n3-c3ccccc3C)cs2)cc1	n	n	n	97	n

Compound activity deposited in PubChem by several laboratories.
